# SENP1 FRET inh – inhibitors of human SENP1 SUMO protease catalytic domain. inhibition, % at 10 µM. recombinant SENP1 catalytic domain, CyPet-SUMO1-YPet FRET cleavage. 360,000 compounds, 0.21% hits. AID 624204. Q9P0U3;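 active = inhibition at least 30% at 10 µM, raw YFP signal under a set limit, fluorescence ratio 0.5 to 1.5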;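 note: 0% = enzyme with DMSO and 100% = no enzyme wells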
#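 Controls: no-enzyme wells low, DMSO-plus-enzyme wells high control. Test system: human recombinant His6-tagged SENP1 catalytic domain enzyme. Reagent: SFCypet-SUMO1-SFYpet FRET protein substrate, 25 nM final. Doses: one dose per compound, 10 µM, 0.5% DMSO. Detection: FRET, CFP and YFP emission. Timing: 50 min reaction at room temperature.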
# SENP6 block – SENP6 protease inhibition | Recombinant SENP6 catalytic domain, aminoluciferin luminescence | inhibition, % at 10 µM | 330,000 compounds, 1.8% hits | AID 2599;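 active = inhibition above about 50% at the single tested dose, limit read from the data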;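 note: plate controls were DMSO wells with enzyme for no effect and DMSO wells lacking enzyme for full effect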
# Target sequence (Q9GZR1 628-1112 limits assumed): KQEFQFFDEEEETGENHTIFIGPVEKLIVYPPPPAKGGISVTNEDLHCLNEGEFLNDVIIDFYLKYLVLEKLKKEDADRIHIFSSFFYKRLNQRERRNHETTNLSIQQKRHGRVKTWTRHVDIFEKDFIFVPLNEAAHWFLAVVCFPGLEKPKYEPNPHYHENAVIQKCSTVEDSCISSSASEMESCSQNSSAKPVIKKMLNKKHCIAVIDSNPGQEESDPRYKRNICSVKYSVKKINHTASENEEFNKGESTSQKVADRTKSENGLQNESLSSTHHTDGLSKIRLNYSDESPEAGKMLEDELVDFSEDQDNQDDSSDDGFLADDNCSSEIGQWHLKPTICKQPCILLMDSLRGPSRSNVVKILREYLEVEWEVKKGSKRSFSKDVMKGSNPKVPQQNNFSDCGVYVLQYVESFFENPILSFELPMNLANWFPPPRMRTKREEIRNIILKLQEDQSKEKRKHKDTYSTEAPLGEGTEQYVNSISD
# SENP8 block-1 – inhibitors of human SENP8 protease | purified SENP8, Z-RLRGG-aminoluciferin cleavage, luminescence | inhibition, % at 10 µM | 330,000 compounds, 1.2% hits | AID 2540; in the data active = inhibition above about 50%
# SENP8 block-2 – inhibitors of human SENP8 protease | 360,000 compounds, 0.64% hits | inhibition, % at 20 µM | recombinant SENP8, Nedd8 substrate fluorescence; in the data active = inhibition mostly above about 40%, no sharp cut-off; inactive = mostly below about 27%
# SENP7 inh – blocks the human protease SENP7. Q9BQF6. inhibition, % at 5 µM. recombinant SENP7, Z-RLRGG-aminoluciferin luminescence, 40 min. 330,000 compounds, 1.5% hits. AID 434973;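 active = inhibition above about 50% at the single test dose, limit read from the data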;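 note: plate controls were DMSO with enzyme for no effect and no enzyme buffer wells for full effect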
# SENP8 conf – human SENP8 inhibition, confirmed; shares compounds with SENP7 inh; 6,200 compounds, 40% hits; inhibition, % at 12.5 µM; Recombinant SENP8, Z-RLRGG-aminoluciferin luminescence, 60 min; AID 488912;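 active = mean inhibition across replicates above about 50%, limit read from the data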
# SENP6 confirm – confirmation of human SENP6 protease inhibitors; AID 488915; 6,200 compounds, 58% hits; inhibition, % at 12.5 µM; recombinant SENP6, Z-RLRGG-aminoluciferin luminescence; shares compounds with SENP7 inh
# SENP7 conf – human SENP7 inhibition, confirmed. shares compounds with SENP7 inh. recombinant SENP7, Z-RLRGG-aminoluciferin luminescence, 40 min. inhibition, % at 12.5 µM. 6,200 compounds, 69% hits
# Casp3 select – inhibits human caspase-3 in SENP selectivity test. 6,200 compounds, 60% hits. inhibition, % at 12.5 µM. AID 488918. purified caspase-3, Z-DEVD-aminoluciferin luminescence, 60 min. shares compounds with SENP7 inh;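 active = mean inhibition above about 50%, limit read from the data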;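 note: plate controls were enzyme with DMSO for no effect and wells without caspase-3 for full effect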
# Target sequence (P42574 28-227 limits assumed): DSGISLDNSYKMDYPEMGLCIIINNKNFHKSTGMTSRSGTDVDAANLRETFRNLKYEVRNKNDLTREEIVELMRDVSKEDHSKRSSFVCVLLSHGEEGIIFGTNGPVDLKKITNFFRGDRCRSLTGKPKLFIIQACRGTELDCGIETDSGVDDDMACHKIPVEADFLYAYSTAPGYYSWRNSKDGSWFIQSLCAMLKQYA
# SENP luc ctr – counter-screen for SENP inhibitors: luminescence interference; shares compounds with SENP7 inh; AID 488919; 6,200 compounds, 39% hits; Pre-incubated SENP8/Z-RLRGG-aminoluciferin, luciferase luminescence interference; inhibition, % at 12.5 µM;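 active = mean inhibition above about 50% when retested at one dose, limit read from the data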;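 note: plate controls were DMSO wells with completed reaction for no effect and substrate without enzyme for full effect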
# Active calls of the source: *; . = no result given. In the library only some 2.5% were active in any assay of this set; here they are far more common.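 Rule for the calls, unless noted: active = mean inhibition above about 50% in the one-dose retest (limit read from the data); inactive = the rest.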
SMILES,SENP1 FRET inh,SENP6 block,SENP8 block-1,SENP8 block-2,SENP7 inh,SENP8 conf,SENP6 confirm,SENP7 conf,Casp3 select,SENP luc ctr
COc1ccc(NP2(=O)NCCCN2)cc1,4.5,.,.,12.7,.,.,.,.,.,.
CN1CC[C@@]2(C)c3cc(O)ccc3N(C)C2O1 (some centres undefined),-10.1,57.1*,23.8,-76.6,33.8,28.9,55.7*,30.2,-3.6,-8.6
Clc1ccccc1Nc1ncnc(-n2cccc2)n1,-0.1,81.5*,64.0*,23.8,71.6*,67.1*,68.0*,91.1*,59.6*,48.0
COC(=O)C1=C(c2ccc(F)cc2OCc2ccccc2)C[C@@H]2CC[C@H]1N2C(=O)NC1Cc2ccccc2C1,0.3,-11.6,-3.1,20.6,-8.1,.,.,.,.,.
COc1ccc(Cn2c(N)c(C(=O)NCc3ccco3)c3nc4ccccc4nc32)cc1OC,7.0,74.4*,52.3*,-492.7,38.5,6.4,11.0,10.7,4.5,1.3
CN1C(=O)C(=Cc2ccccc2OCc2ccc(Cl)cc2)C(=O)N(C)C1=O,-1.0,75.1*,44.2,9.9,63.8*,44.0,57.2*,76.2*,51.9*,69.8*
COCCNC(=O)c1c(N)n(CCC(C)C)c2nc3ccccc3nc12,-22.6,86.2*,81.2*,-287.2,28.8,4.6,26.3,22.1,5.9,9.5
CCCNC1=C(C)C(=O)C2=C(C1=O)C(COC(N)=O)[C@]1(OC)C3NC3CN21 (some centres undefined),-2.1,65.8*,37.6,32.1,29.1,-9.8,-5.3,-7.5,-2.9,-8.6
CC1CN(c2ccc([N+](=O)[O-])c3cccnc23)CC(C)N1 (centres undefined),-52.0,3.7,-3.0,39.3,-0.6,.,.,.,.,.
CNCC(O)c1cc(OCc2ccccc2)c(OCc2ccccc2)cc1F (centres undefined),3.2,-13.4,-8.6,14.0,0.6,.,.,.,.,.
COCCCNC(=O)c1c(NC(=O)c2ccco2)n(Cc2ccccc2)c2nc3ccccc3nc12,-50.5,34.3,2.6,-416.2,21.5,.,.,.,.,.
CN1C(=O)C(=Cc2ccc(Sc3ccccc3)o2)C(=O)N(C)C1=S,-2.1,-8.5,4.0,7.8,5.7,.,.,.,.,.
COc1cc([N+](=O)[O-])c2ncccc2c1[N+](=O)[O-],2.2,.,.,30.0,.,.,.,.,.,.
COCCCNC(=O)c1c(N)n(Cc2ccco2)c2nc3ccccc3nc12,-39.1,6.6,0.4,-463.6,-0.5,.,.,.,.,.
CCOc1ccc(NC(=O)c2c(O)[nH]c(=O)[nH]c2=O)cc1,-0.8,74.4*,59.0*,14.3,80.0*,71.3*,58.8*,94.9*,83.9*,39.3
CC(C)(O)/C=C/C(=O)C(C)(O)C1C(O)CC2(C)C3CC=C4C(C=C(O)C(=O)C4(C)C)C3(C)C(=O)CC12C (centres undefined),-0.9,.,.,8.5,.,.,.,.,.,.
COCCNC(=O)c1c(NC(=O)c2ccc(Br)o2)n(Cc2ccccc2)c2nc3ccccc3nc12,-27.7,82.8*,82.2*,-289.9,41.7,4.8,37.7,17.1,4.2,2.6
COCCCn1c(N)c(C(=O)OCCOC)c2nc3ccccc3nc21,-108.2,58.3*,59.9*,-472.5,57.2*,6.7,8.7,1.0,-1.9,-1.8
CC(C)OCCCNC(=O)c1c(N)n(Cc2cccs2)c2nc3ccccc3nc12,7.5,63.7*,44.2,-493.1,29.6,6.0,12.1,12.2,6.4,2.0
Cc1cccc(N=Nc2ccc(N(C)C)cc2)c1,4.1,90.2*,84.3*,16.2,87.1*,-24.4,82.7*,18.6,20.4,19.5
O=C(Nc1ccc(Cl)c(Cl)c1)c1ccco1,1.8,56.5*,51.2*,9.7,38.5,59.6*,57.6*,85.0*,48.1,48.3
CCC(COC(=O)NC)NC(=O)Oc1cccc(C)c1 (centres undefined),2.5,-10.8,-5.6,18.2,-9.7,.,.,.,.,.
CC(C)CNC(=O)c1c(N)n(Cc2ccc3c(c2)OCO3)c2nc3ccccc3nc12,-17.6,91.3*,90.9*,-322.9,73.2*,12.6,20.6,19.2,9.8,2.9
CCOC(=O)c1ccc(NC(=O)c2c(O)[nH]c(=O)[nH]c2=O)cc1,-0.2,82.9*,66.2*,18.0,71.9*,30.4,19.4,36.4,21.4,21.8
CS(=O)(=O)c1ccc(C(=O)N2CCC(C(=O)O)(c3ccccc3)CC2)cc1,0.1,-10.9,-2.7,17.1,2.5,.,.,.,.,.
SMILES,SENP1 FRET inh,SENP6 block,SENP8 block-1,SENP8 block-2,SENP7 inh,SENP8 conf,SENP6 confirm,SENP7 conf,Casp3 select,SENP luc ctr
CC(C)CCn1c(N)c(C(=O)NCc2cccs2)c2nc3ccccc3nc21,-22.6,80.0*,87.5*,-279.1,50.6*,-3.6,4.2,8.9,2.9,1.9
COc1cc2c(cc1OC)-c1c(OC)c(OC)cc3c1[C@H](C2)N(C)CC3,22.7,83.0*,42.4,27.5,51.6*,22.4,66.0*,35.0,46.7,-4.9
CC(C)CNC(=O)c1c(N)n(Cc2ccco2)c2nc3ccccc3nc12,-18.4,17.1,11.9,-331.1,9.8,.,.,.,.,.
CN(C)c1ccccc1,3.1,.,.,2.2,.,.,.,.,.,.
CCCCNC(=O)c1c(N)n(CCCOC)c2nc3ccccc3nc12,-27.4,88.6*,85.9*,-276.8,48.9,18.7,49.0,17.6,0.3,-7.4
CCCNC(=O)c1c(N)n(Cc2ccc3c(c2)OCO3)c2nc3ccccc3nc12,-32.2,53.8*,52.9*,-272.7,18.7,-20.7,-8.4,3.9,-2.4,-2.2
CNC(=O)Oc1cccc(-c2cn3cc(Cl)ccc3n2)c1,-0.5,85.3*,83.2*,-271.6,83.2*,92.4*,94.7*,101.7*,94.8*,92.0*
CC(C)CCNC(=O)c1c(N)n(Cc2ccc3c(c2)OCO3)c2nc3ccccc3nc12,-21.9,72.0*,81.8*,-256.8,57.6*,-10.0,4.8,-3.5,5.0,-8.7
CCCCCn1c(NC(=O)c2ccco2)c(C(=O)OCC)c2nc3ccccc3nc21,-25.6,79.2*,79.6*,-360.6,34.7,-0.4,5.6,1.7,-2.8,-6.0
COc1ccc(C(c2nnnn2-c2ccc3c(c2)OCCO3)N2CCC3(CC2)C(=O)NCN3c2ccccc2)cc1 (centres undefined),1.3,.,.,16.6,.,.,.,.,.,.
CCOC(=O)c1c(NS(=O)(=O)c2ccccc2)n(CCCOC)c2nc3ccccc3nc12,-28.0,95.4*,91.4*,-423.1,95.3*,29.0,58.3*,37.5,1.2,0.6

# Compound activity deposited in PubChem BioAssay by Sanford-Burnham Center for Chemical Genomics.
